In ChEMBL document CHEMBL1140193, “Synthesis and anti-inflammatory evaluation of methylene bridged benzofuranyl imidazo[2,1-b][1,3,4]thiadiazoles” (Eur J Med Chem, 2008):

Key:
Rattus norvegicus [1] = assay: Analgesic activity in Wistar albino rat […] assessed as increase in reaction time for tail withdrawal at 100 mg/kg, po after 180 mins by tail flick method; type: functional
Rattus norvegicus [2] = assay: Analgesic activity in Wistar albino rat […] assessed as reaction time for tail withdrawal at 100 mg/kg, po after 300 mins by tail flick method; type: functional
How it was run: (§1)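 Rat tail-flick test: latency for the rat to withdraw its tail from hot water at 55 ± 0.5 °C. Drugs given orally. Reaction time in seconds read at 60, 90, 120 and 300 min after dosing. Treated animals compared with control and with a nimesulide standard. Wistar albino rats, 150-200 g, either sex; food withdrawn 12 h before and during testing.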

Rattus norvegicus [3] = assay: Analgesic activity in Wistar albino rat […] assessed as increase in reaction time for tail withdrawal at 100 mg/kg, po after 300 mins by tail flick method; type: functional; how it was run: as §1
Rattus norvegicus [4] = assay: Toxicity in Wistar albino rat assessed as mortality up to 3 g/kg, po after 24 hrs; type: organism-based; settings: in vivo, 3000 mg/kg
How it was run: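 Albino rats of either sex, six per group, dosed orally from 100 up to 3000 mg kg^-1 body weight. Animals were watched continuously for 8 h for signs of acute toxicity such as altered motor activity, ataxia, tremors, convulsions, sedation and lacrimation, and were checked for mortality over a 24 h period. Food was withheld for 12 h before dosing.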

Rattus norvegicus [5] = assay: Toxicity in Wistar albino rat assessed as effect on motor activity up to 3 g/kg, po after 8 hrs; type: organism-based; settings: in vivo, 3000 mg/kg
How it was run: (§2)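 Acute toxicity: albino rats of either sex in groups of six, oral doses from 100 up to 3000 mg kg^-1. Rats observed continuously for 8 h for changes in motor activity, ataxia, tremors, convulsions, sedation and lacrimation. Ulceration and haemorrhagic spots also inspected.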

Rattus norvegicus [6] = assay: Toxicity in Wistar albino rat assessed as induction of sedation up to 3 g/kg, po after 8 hrs; type: organism-based; settings: in vivo, 3000 mg/kg; how it was run: as §2
Rattus norvegicus [7] = assay: Toxicity in Wistar albino rat assessed as induction of convulsions and tremors up to 3 g/kg, po after 8 hrs; type: organism-based; settings: in vivo, 3000 mg/kg; how it was run: as §2
Rattus norvegicus [8] = assay: Toxicity in Wistar albino rat assessed as induction of gastric ulceration up to 3 g/kg, po after 8 hrs; type: organism-based, Stomach; settings: in vivo, 3000 mg/kg; how it was run: as §2
Rattus norvegicus [9] = assay: Toxicity in Wistar albino rat assessed as induction of haemorrhagic spots up to 3 g/kg, po after 8 hrs; type: organism-based; settings: in vivo, 3000 mg/kg; how it was run: as §2
Rattus norvegicus [10] = assay: Antiinflammatory activity in Wistar albino rat assessed as inhibition of carrageenan-induced paw oedema at 100 mg/kg, po measured 0.5 hrs after carrageenan challenge; type: functional
How it was run: (§3)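 Albino rats, 6 per group, dosed orally at 100 mg kg^-1; ibuprofen 100 mg kg^-1 as standard. One hour after dosing, 0.1 ml of 1% carrageenan with 2% gum acacia in normal saline injected subplantar into the right hind paw. Paw volume measured by plethysmometer; % inhibition versus control calculated. One-way ANOVA with Dunnett's t test.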

Rattus norvegicus [11] = assay: Antiinflammatory activity in Wistar albino rat assessed as inhibition of carrageenan-induced paw oedema at 100 mg/kg, po measured 1 hr after carrageenan challenge; type: functional; how it was run: as §3
Rattus norvegicus [12] = assay: Antiinflammatory activity in Wistar albino rat assessed as inhibition of carrageenan-induced paw oedema at 100 mg/kg, po measured 2 hrs after carrageenan challenge; type: functional; how it was run: as §3
Rattus norvegicus [13] = assay: Antiinflammatory activity in Wistar albino rat assessed as inhibition of carrageenan-induced paw oedema at 100 mg/kg, po measured 3 hrs after carrageenan challenge; type: functional; how it was run: as §3
Rattus norvegicus [14] = assay: Antiinflammatory activity in Wistar albino rat assessed as inhibition of carrageenan-induced paw oedema at 100 mg/kg, po measured 4 hrs after carrageenan challenge; type: functional; how it was run: as §3
Rattus norvegicus [15] = assay: Antiinflammatory activity in Wistar albino rat assessed as inhibition of carrageenan-induced paw oedema at 100 mg/kg, po measured 5 hrs after carrageenan challenge; type: functional; how it was run: as §3
Rattus norvegicus [16] = assay: Analgesic activity in Wistar albino rat […] assessed as reaction time for tail withdrawal at 100 mg/kg, po after 30 mins by tail flick method; type: functional
Rattus norvegicus [17] = assay: Analgesic activity in Wistar albino rat […] assessed as reaction time for tail withdrawal at 100 mg/kg, po after 60 mins by tail flick method; type: functional; how it was run: as §1
Rattus norvegicus [18] = assay: Analgesic activity in Wistar albino rat […] assessed as reaction time for tail withdrawal at 100 mg/kg, po after 120 mins by tail flick method; type: functional; how it was run: as §1
Rattus norvegicus [19] = assay: Analgesic activity in Wistar albino rat […] assessed as reaction time for tail withdrawal at 100 mg/kg, po after 180 mins by tail flick method; type: functional

Structure (SMILES) | Activity (Rattus norvegicus [1]) [%] | Activity (Rattus norvegicus [2]) [s] | Activity (Rattus norvegicus [3]) [%] | Activity (Rattus norvegicus [4]) | Activity (Rattus norvegicus [5]) | Activity (Rattus norvegicus [6]) | Activity (Rattus norvegicus [7]) | Activity (Rattus norvegicus [8]) | Activity (Rattus norvegicus [9]) | inhibition in vivo at 100 mg/kg (Rattus norvegicus [10]) [%] | inhibition in vivo at 100 mg/kg (Rattus norvegicus [11]) [%] | inhibition in vivo at 100 mg/kg (Rattus norvegicus [12]) [%] | inhibition in vivo at 100 mg/kg (Rattus norvegicus [13]) [%] | inhibition in vivo at 100 mg/kg (Rattus norvegicus [14]) [%] | inhibition in vivo at 100 mg/kg (Rattus norvegicus [15]) [%] | Activity (Rattus norvegicus [16]) [s] | Activity (Rattus norvegicus [17]) [s] | Activity (Rattus norvegicus [18]) [s] | Activity (Rattus norvegicus [19]) [s]
Cc1ccc2c(Cc3nn4c(C=O)c(-c5ccc(Cl)cc5)nc4s3)coc2c1 | 193.21 | 6.517 | 142.89 | Non-toxic | Non-toxic | Non-toxic | Non-toxic | Non-toxic | Non-toxic | 3.6 | 11.4 | 24.3 | 42.5 | 47.2 | 48.8 | 3.55 | 5.35 | 6.667 | 7.867
Cc1ccc2c(Cc3nn4cc(-c5ccc(Cl)cc5)nc4s3)coc2c1 | 259.03 | 7.95 | 196.31 | Non-toxic | Non-toxic | Non-toxic | Non-toxic | Non-toxic | Non-toxic | 8.38 | 13.4 | 42.1 | 51.7 | 55.9 | 58.1 | 3.483 | 4.033 | 8.75 | 9.633
Cc1ccc2c(Cc3nn4c(CN5CCOCC5)c(-c5ccc(Br)cc5)nc4s3)coc2c1 | 203.76 | 7.3 | 172.08 | Non-toxic | Non-toxic | Non-toxic | Non-toxic | Non-toxic | Non-toxic | 8.38 | 12.4 | 31.7 | 43.4 | 51.2 | 52.7 | 3.5 | 4.067 | 6.45 | 8.15
Cc1ccc2c(Cc3nn4c(CN5CCOCC5)c(-c5ccc([N+](=O)[O-])cc5)nc4s3)coc2c1 | 246.62 | 8.033 | 199.4 | Non-toxic | Non-toxic | Non-toxic | Non-toxic | Non-toxic | Non-toxic | 3.6 | 5.19 | 24.3 | 41.6 | 48 | 51.2 | 3.6 | 5.933 | 8.433 | 9.3
Cc1ccc2c(Cc3nn4cc(-c5ccc([N+](=O)[O-])cc5)nc4s3)coc2c1 | 268.98 | 8.35 | 211.21 | Non-toxic | Non-toxic | Non-toxic | Non-toxic | Non-toxic | Non-toxic | 0 | 13.4 | 24.3 | 40.9 | 45.7 | 49.8 | 4.65 | 7.4 | 9.567 | 9.9
Cc1ccc2c(Cc3nn4c(CN5CCOCC5)c(-c5ccc(Cl)cc5)nc4s3)coc2c1 | 205.62 | 6.95 | 159.03 | Non-toxic | Non-toxic | Non-toxic | Non-toxic | Non-toxic | Non-toxic | 4.77 | 15.5 | 28.9 | 43.4 | 48 | 50.4 | 3.767 | 5.45 | 6.767 | 8.2
Cc1ccc2c(Cc3nn4cc(-c5ccc(Br)cc5)nc4s3)coc2c1 | 0.633 | 2.683 | 0 | Non-toxic | Non-toxic | Non-toxic | Non-toxic | Non-toxic | Non-toxic | 6 | 10.3 | 12 | 10.8 | 11.1 | 22.5 | 2.65 | 2.667 | 2.583 | 2.7
CC(C)Cc1ccc(C(C)C(=O)O)cc1 (stereo unspecified) [IBUPROFEN] |  |  |  |  |  |  |  |  |  | 42.1 | 42.3 | 42.9 | 60 | 66.1 | 72.9 |  |  |  | 
CS(=O)(=O)Nc1ccc([N+](=O)[O-])cc1Oc1ccccc1 [NIMESULIDE] | 260.9 | 8.55 | 218.67 |  |  |  |  |  |  |  |  |  |  |  |  | 5.1 | 7.683 | 8.65 | 9.683
